Here are results for 15 compounds from ChEMBL document CHEMBL2396604, “Synthesis and structure activity relationship of tetrahydroisoquinoline-based potentiators of GluN2C and GluN2D containing N-methyl-D-aspartate receptors” (J Med Chem, 2013).

As usually defined, the EC50 is the concentration at which the effect is half-maximal.

Assay [1] addresses Glutamate NMDA receptor; Grin1/Grin2b (Rattus norvegicus) (UniProt P35439+Q00960). Description: Activity at rat recombinant GluN1/GluN2B receptor expressed in Xenopus oocytes assessed as potentiation of glycine/glutamate-induced effect at 100 uM by two-electrode voltage clamp technique relative to control. Type of assay: cell-based. To be noted: Oocyte. The procedure, abridged:
(§1)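 Two-electrode voltage clamp of oocytes at -40 mV, 2–5 days after cRNA injection. Bath solution (mM) 90 NaCl, 1.0 KCl, 0.5 BaCl₂, 0.005 EDTA, 10 HEPES, pH 7.4, 23°C. Compound applied with 100 µM glutamate plus 30 µM glycine; DMSO 0.05–0.5% final. Current expressed as percent of response without compound. For GluN2A, some oocytes were pretreated with 50 µM BAPTA-AM for 10 min or injected with K-BAPTA.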
In general terms: Two-electrode voltage clamp holds a large cell at a set potential and records current.

The target of assay [2] is Glutamate receptor 1 (Rattus norvegicus) (UniProt P19490). Description: Activity at rat recombinant GluA1 receptor expressed in Xenopus oocytes assessed as effect on glutamate-induced response by two-electrode voltage clamp technique. To be noted: Oocyte. The class given is cell-based. The procedure, abridged: (§2)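 Oocytes injected with 1–5 ng cRNA, kept in Barth's solution at 15°C for 2–5 days. Clamped at -40 mV in 90 NaCl, 1.0 KCl, 0.5 BaCl₂, 0.005 EDTA, 10 HEPES (mM), pH 7.4, 23°C. Receptors activated by 100 µM glutamate with compound co-applied. GluK2 oocytes pretreated with 10 µM concanavalin A for 10 min. DMSO 0.05–0.5% final.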

Assay [3] has as its target Glutamate NMDA receptor; Grin1/Grin2c (Rattus norvegicus, UniProt P35439+Q00961). The experiment in a line: Activity at rat recombinant GluN1/GluN2C receptor assessed as potentiation of glycine/glutamate-induced activation by two-electrode voltage clamp technique. The class given is protein-complex assay.
Assay [4] addresses Glutamate NMDA receptor; Grin1/Grin2c (Rattus norvegicus) (UniProt P35439+Q00961). Description: Activity at rat recombinant GluN1/GluN2C receptor expressed in Xenopus oocytes assessed as potentiation of glycine/glutamate-induced activation at 100 uM by two-electrode voltage clamp technique relative to control. The class given is cell-based. The note with it: Oocyte. The procedure, abridged:
as §1

The target of assay [5] is Glutamate receptor ionotropic, kainate 2 (Rattus norvegicus) (UniProt P42260). Description: Activity at rat recombinant GluK2 receptor expressed in Xenopus oocytes assessed as effect on glutamate-induced response by two-electrode voltage clamp technique. Type of assay: cell-based. To be noted: Oocyte. In a few lines: as §2
Assay [6] concerns the target Ionotropic glutamate receptor NMDA 1/2D (Rattus norvegicus, UniProt P35439+Q62645). Description: Activity at rat recombinant GluN1/GluN2D receptor assessed as potentiation of glycine/glutamate-induced activation by two-electrode voltage clamp technique. Type of assay: protein-complex assay.
Assay [7] concerns the target Glutamate NMDA receptor; Grin1/Grin2a (Rattus norvegicus) (UniProt P35439+Q00959). Description: Activity at rat recombinant GluN1/GluN2A receptor expressed in Xenopus oocytes assessed as potentiation of glycine/glutamate-induced effect at 100 uM by two-electrode voltage clamp technique relative to control. Type of assay: cell-based. To be noted: Oocyte. The procedure, abridged:
as §1

Assay [8] has as its system BHK. Description: Activity at GluN1/GluN2C receptor in hamster BHK cells assessed as effect on NMDA-induced response up to 6 hrs by Fluo-4 dye-based fluorescence assay. To be noted: Mesocricetus auratus. Type of assay: cell-based.
For assay [9], the system named is BHK. The experiment in a line: Activity at GluN1/GluN2C receptor in hamster BHK cells assessed as effect on NMDA-induced response after 24 hrs by Fluo-4 dye-based fluorescence assay. Type of assay: cell-based. To be noted: Mesocricetus auratus.
Assay [10] deals with Ionotropic glutamate receptor NMDA 1/2D (Rattus norvegicus) (UniProt P35439+Q62645). Description: Activity at rat recombinant GluN1/GluN2D receptor expressed in Xenopus oocytes assessed as potentiation of 0.3 uM glycine/0.1 uM glutamate-induced activation at 10 uM by two-electrode voltage clamp technique relative to control. The class given is cell-based. To be noted: Oocyte.

Active and inactive are the calls of the source. The rule behind the calls is not given here.

Sequence of Glutamate receptor 1 (Rattus norvegicus) (P19490 whole entry): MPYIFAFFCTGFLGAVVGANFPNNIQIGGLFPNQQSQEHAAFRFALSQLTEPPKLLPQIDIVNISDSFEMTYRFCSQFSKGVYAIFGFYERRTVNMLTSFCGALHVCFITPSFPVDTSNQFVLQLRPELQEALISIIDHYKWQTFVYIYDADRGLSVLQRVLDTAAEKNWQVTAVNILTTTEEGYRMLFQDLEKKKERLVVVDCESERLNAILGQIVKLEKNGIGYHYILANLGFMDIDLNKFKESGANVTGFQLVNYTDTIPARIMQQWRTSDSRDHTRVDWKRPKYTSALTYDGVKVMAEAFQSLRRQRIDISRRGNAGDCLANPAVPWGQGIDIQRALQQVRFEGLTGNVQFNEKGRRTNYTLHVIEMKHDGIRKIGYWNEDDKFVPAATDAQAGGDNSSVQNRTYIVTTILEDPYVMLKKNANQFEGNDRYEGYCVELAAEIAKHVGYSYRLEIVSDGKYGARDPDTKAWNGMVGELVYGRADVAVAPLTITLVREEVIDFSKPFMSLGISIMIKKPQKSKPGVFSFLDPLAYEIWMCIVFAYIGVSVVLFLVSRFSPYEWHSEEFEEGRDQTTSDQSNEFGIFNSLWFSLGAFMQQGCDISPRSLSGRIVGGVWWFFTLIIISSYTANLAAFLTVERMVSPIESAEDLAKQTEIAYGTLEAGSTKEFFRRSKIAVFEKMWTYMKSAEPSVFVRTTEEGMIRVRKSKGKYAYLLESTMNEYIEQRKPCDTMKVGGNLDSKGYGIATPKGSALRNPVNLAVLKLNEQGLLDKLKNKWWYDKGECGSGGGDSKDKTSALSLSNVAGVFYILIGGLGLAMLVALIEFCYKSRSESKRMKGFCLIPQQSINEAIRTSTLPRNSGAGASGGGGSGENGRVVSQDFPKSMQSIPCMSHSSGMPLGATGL
Sequence of Glutamate receptor ionotropic, kainate 2 (Rattus norvegicus) (P42260 whole entry): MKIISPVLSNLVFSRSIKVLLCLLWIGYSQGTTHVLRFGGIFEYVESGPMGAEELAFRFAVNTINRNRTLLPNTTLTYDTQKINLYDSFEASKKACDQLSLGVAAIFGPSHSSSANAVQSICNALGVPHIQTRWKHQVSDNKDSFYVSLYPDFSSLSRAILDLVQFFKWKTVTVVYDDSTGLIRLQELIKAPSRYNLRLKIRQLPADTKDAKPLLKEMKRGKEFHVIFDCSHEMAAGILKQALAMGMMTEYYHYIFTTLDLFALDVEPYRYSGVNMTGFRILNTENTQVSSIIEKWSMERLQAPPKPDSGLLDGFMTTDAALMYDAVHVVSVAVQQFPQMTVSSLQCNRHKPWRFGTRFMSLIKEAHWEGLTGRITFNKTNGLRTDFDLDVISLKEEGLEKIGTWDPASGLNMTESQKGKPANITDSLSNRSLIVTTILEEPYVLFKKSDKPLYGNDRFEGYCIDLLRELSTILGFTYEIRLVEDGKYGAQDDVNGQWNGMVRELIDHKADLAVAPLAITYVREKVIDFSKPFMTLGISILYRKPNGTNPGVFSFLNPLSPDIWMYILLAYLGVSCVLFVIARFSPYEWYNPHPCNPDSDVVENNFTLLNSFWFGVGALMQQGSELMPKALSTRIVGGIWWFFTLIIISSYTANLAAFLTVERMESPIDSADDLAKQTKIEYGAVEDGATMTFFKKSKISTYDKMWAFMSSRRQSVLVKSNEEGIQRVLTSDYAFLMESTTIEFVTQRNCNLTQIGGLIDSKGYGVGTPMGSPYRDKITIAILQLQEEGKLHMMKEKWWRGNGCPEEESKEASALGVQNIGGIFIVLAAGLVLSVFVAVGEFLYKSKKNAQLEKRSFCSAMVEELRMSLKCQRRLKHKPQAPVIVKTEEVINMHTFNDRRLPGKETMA

For `COc1ccc(OCC2c3cc(OC)c(OC)cc3CCN2C(=O)c2cccc(CCl)c2)cc1` (racemic), the outcome in assay [1] was Active. The result in [2] was inactive. For the same compound, in [3], the EC50 is 17 µM.
For `COc1ccc(OCC2c3cc(OC)c(OC)cc3CCN2C(=O)c2ccc3ccccc3c2)cc1` (racemic), the Activity in [4] stood at 136%. In [2], the result was inactive.
Regarding `COc1ccc(OCC2c3cc(OC)c(OC)cc3CCN2C(=O)N2CCOCC2)cc1` (racemic), the result in assay [1] was Active.
For the compound `COc1ccc(OCC2c3cc(OC)c(OC)cc3CCN2C(=O)c2cccc(Br)c2)cc1` (racemic), the result in assay [5] and in assay [2] was inactive. In addition, the EC50 was 2.2 µM in assay [6] and 0.9 µM in assay [3].
As to `COc1cc2c(cc1OC)CN(C(=O)c1cccc(Br)c1)CC2`, the Activity in assay [7] amounted to 70%.
Take `COC(=O)c1ccc(OCC2c3cc(OC)c(OC)cc3CCN2C(=O)c2cccc(Cl)c2)cc1` (racemic): the outcome in assay [1] was Active.
Consider `COc1ccc(OCC2c3cc(OC)c(OC)cc3CCN2C(=O)c2ccccc2C)cc1` (racemic), for which the Activity in assay [7] came to 70%.
On the same count and under the same terms, in the case of `COc1ccc(OCC2c3cc4c(cc3CCN2C(=O)c2ccccc2)OCO4)cc1` (racemic) it was 70%.
As to `COc1ccc(OCC2c3cc(OC)c(OC)cc3CCN2C(=O)c2cccc([N+](=O)[O-])c2)cc1` (racemic), the Activity in [7] was determined as 70%. Moreover, the EC50 in assay [6] was 13 µM; in [3], 11 µM.
In the case of `COc1ccc(OCC2c3cc(OC)c(OC)cc3CCN2C(=O)c2cccc(Cl)c2)cc1` (racemic), in the assay on BHK [8], the result was Active. For the same compound, the outcome (in [5]; in assay [2]; with BHK [9]) was inactive. Besides, in assay [10], the Activity was found to be 353%.
In the case of `COc1ccc(OCC2c3cc(OC)c(OC)cc3CCN2C(=O)c2cccc(OC)c2)cc1` (racemic), in [1], the result was Active. Further, the results for the EC50 in [6] and in assay [3] were 12 µM and 5.8 µM, respectively.
With `CCOc1ccc(OCC2c3cc(OC)c(OC)cc3CCN2C(=O)c2cccc(Cl)c2)cc1` (racemic), in [1], the outcome was Active.
Consider `COc1ccc(OCC2c3cc(OC)c(OC)cc3CCN2C(=O)c2ccccc2)cc1` (racemic), for which the result in [1] was Active. The outcome in assay [5] and in assay [2] was inactive. The EC50 in [6] turned out to be 11 µM; in assay [3], 12 µM.
Consider `COc1ccc(OCC2c3cc(OC)c(OC)cc3CCN2C(=O)c2cccc(F)c2)cc1` (racemic), for which the outcome in assay [5] and in [2] was inactive. Also, the EC50 came to 7 µM in [6] and 7.2 µM in assay [3].
With `CCOc1ccc(OCC2c3cc(OC)c(OC)cc3CCN2C(=O)c2cccc(Br)c2)cc1` (racemic), in assay [1], the outcome was Active.
